According to ChEMBL document CHEMBL1629439, “High-throughput identification of antibacterials against methicillin-resistant Staphylococcus aureus (MRSA) and the transglycosylase” (Bioorg Med Chem, 2010):
≈ marks a conversion by molar mass, not a printed value.

Legend:
[1] = Displacement of fluorescein-labeled moenomycin from transglycosylase at 100 uM after 30 mins by fluorescence anisotropy binding assay
[2] = Inhibition of transglycosylase assessed as inhibition of NBD- labelled lipid II polymerization at 100 uM
How it was run: (§1)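 100 µM NBD-labelled lipid II incubated 30 min with full-length PBP (EC, SA or Mtb) and 10 ng/µl N-acetylmuramidase in 50 mM Tris-HCl pH 8.0, 10 mM MgCl2, 0.1% Triton X-100, 10% DMSO, 15% MeOH. Supernatant run on anion-exchange HPLC with 20 mM–0.5 M ammonium acetate gradient. Inhibition calculated from substrate peak-area percentage. IC50 determined. S. aureus strains share one SA enzyme.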

Bacillus subtilis = test: Antimicrobial activity against Bacillus subtilis ATCC 23857 after 18 to 24 hrs by alamar blue assay; type: functional
How it was run: (§2)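 Broth microdilution per NCCLS in Mueller-Hinton broth, 8-point twofold dilutions, 384-well format. Exponential-phase cells at 5 × 10^5 cells/ml incubated with compound 18–24 h at 37 °C, then 20% Alamar blue added and fluorescence read. MIC90 taken as the lowest concentration preventing at least 90% bacterial growth.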

Staphylococcus aureus [3] = test: Antimicrobial activity against oxacillin- and methicillin-resistant Staphylococcus aureus isolate Sa-OXA-R2 after 18 to 24 hrs by alamar blue assay; type: functional
How it was run: (§3)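 Broth microdilution per NCCLS standard, Mueller-Hinton broth, 8-point twofold dilutions; exponentially growing cells at 5 10^5 cells/ml with compound, 18–24 h at 37 C; 20% Alamar blue added, fluorescence read; MIC90 taken as lowest concentration preventing at least 90% growth.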

Staphylococcus aureus [4] = test: Antimicrobial activity against Staphylococcus aureus ATCC 29213 after 18 to 24 hrs by alamar blue assay
Escherichia coli = test: Antimicrobial activity against Escherichia coli ATCC […] after 18 to 24 hrs by alamar blue assay; type: functional; conditions: Escherichia coli; read-out: MIC
How it was run: as §2

[5] = tested on: Mycolicibacterium smegmatis; test: Antimicrobial activity against Mycobacterium smegmatis BCRC 11565 after 18 to 24 hrs by alamar blue assay; type: functional; conditions: Mycolicibacterium smegmatis, BCRC 11565; read-out: MIC
How it was run: as §2

Acinetobacter baumannii = test: Antimicrobial activity against Acinetobacter baumannii ATCC 49139 after 18 to 24 hrs by alamar blue assay; type: functional; conditions: Acinetobacter baumannii, ATCC 49139; read-out: MIC
How it was run: as §2

Staphylococcus aureus [6] = test: Antimicrobial activity against methicillin-resistant Staphylococcus aureus ATCC 33592 after 18 to 24 hrs by alamar blue assay; type: functional; conditions: Staphylococcus aureus, ATCC 33592; read-out: MIC
How it was run: as §3

Staphylococcus aureus [7] = test: Antimicrobial activity against methicillin-resistant Staphylococcus aureus isolate NTUH4722 after 18 to 24 hrs by alamar blue assay; type: functional
How it was run: as §3

Pseudomonas aeruginosa = test: Antimicrobial activity against Pseudomonas aeruginosa ATCC 25619 after 18 to 24 hrs by alamar blue assay; type: functional; conditions: Pseudomonas aeruginosa, ATCC 25619; read-out: MIC
How it was run: as §2

[8] = Inhibition of transglycosylase assessed as inhibition of NBD- labelled lipid II polymerization
How it was run: as §1

[9] = tested on: Stenotrophomonas maltophilia; test: Antimicrobial activity against Stenotrophomonas maltophilia ATCC 13637 after 18 to 24 hrs by alamar blue assay; type: functional; conditions: Stenotrophomonas maltophilia, ATCC 13637; read-out: MIC
How it was run: as §2

Serratia marcescens = test: Antimicrobial activity against Serratia marcescens ATCC 14756 after 18 to 24 hrs by alamar blue assay; type: functional; conditions: Serratia marcescens, ATCC 14756; read-out: MIC
How it was run: as §2

Row | inhibition [1] [%] | inhibition [2] [%] | SMILES | MIC (Bacillus subtilis) [µg/mL] | MIC (Staphylococcus aureus [3]) [µg/mL] | MIC (Staphylococcus aureus [4]) [µg/mL] | MIC (Escherichia coli) [µg/mL] | MIC [5] [µg/mL] | MIC (Acinetobacter baumannii) [µg/mL] | MIC (Staphylococcus aureus [6]) [µg/mL] | MIC (Staphylococcus aureus [7]) [µg/mL] | MIC (Pseudomonas aeruginosa) [µg/mL] | IC90 [8] [µM] | MIC [9] [µg/mL] | MIC (Serratia marcescens) [µg/mL]
1 | 90 | 0 | Cc1ccc(Nc2nc3nonc3nc2Nc2cccc(C(F)(F)F)c2)cc1Cl | – | – | – | – | – | – | – | – | – | – | – | –
2 | – | – | O=C(Nc1ccc(Oc2ccc(Cl)cc2)c(Cl)c1)c1cc(Br)cc(Br)c1O | < 0.03 | 0.5 (≈ 0.94 µM) | 0.5 (≈ 0.94 µM) | 8 (≈ 15 µM) | 0.5 (≈ 0.94 µM) | 16 (≈ 30.1 µM) | 0.25 (≈ 0.47 µM) | 0.25 (≈ 0.47 µM) | 16 (≈ 30.1 µM) | 100 | 16 (≈ 30.1 µM) | 16 (≈ 30.1 µM)
3 | – | – | Cc1ccc(C(C)C)c(Oc2ccc(Cl)cc2NC(=O)c2cc(I)cc(I)c2O)c1 | < 0.03 | ≤ 0.03 | 4 (≈ 6.18 µM) | 8 (≈ 12.4 µM) | 0.5 (≈ 0.772 µM) | 16 (≈ 24.7 µM) | 0.5 (≈ 0.772 µM) | ≤ 0.03 | 16 (≈ 24.7 µM) | 50 | 16 (≈ 24.7 µM) | 16 (≈ 24.7 µM)
4 | – | – | O=C(Nc1ccc(Oc2cc3ccccc3cc2Cl)c(Cl)c1)c1cc(Cl)cc(I)c1O | < 0.03 | ≤ 0.03 | 4 (≈ 6.84 µM) | 8 (≈ 13.7 µM) | 0.5 (≈ 0.855 µM) | 16 (≈ 27.4 µM) | ≤ 2 | ≤ 0.03 | 16 (≈ 27.4 µM) | > 100 | 16 (≈ 27.4 µM) | 16 (≈ 27.4 µM)
5 | – | – | O=C(Nc1ccc(NS(=O)(=O)c2ccc(Cl)cc2)cc1Cl)c1cc(Cl)ccc1O | < 0.03 | ≤ 0.03 | 16 (≈ 33.9 µM) | 8 (≈ 17 µM) | 0.5 (≈ 1.06 µM) | 16 (≈ 33.9 µM) | 32 (≈ 67.8 µM) | ≤ 0.03 | 16 (≈ 33.9 µM) | > 100 | 16 (≈ 33.9 µM) | 16 (≈ 33.9 µM)
6 | – | – | O=C(c1ccccc1)c1cc(NC(=O)c2cc(Br)cc(Br)c2O)ccc1Cl | < 0.03 | 1 (≈ 1.96 µM) | 1 (≈ 1.96 µM) | 8 (≈ 15.7 µM) | 0.5 (≈ 0.981 µM) | 16 (≈ 31.4 µM) | 1 (≈ 1.96 µM) | 2 (≈ 3.92 µM) | 16 (≈ 31.4 µM) | 100 | 16 (≈ 31.4 µM) | 16 (≈ 31.4 µM)
7 | 90 | 0 | O=C(Nc1ccc(C(F)(F)F)cc1)N1CCN(c2nc(CCc3ccccc3)nc3sc4c(c23)CCCC4)CC1 | – | – | – | – | – | – | – | – | – | – | – | –
8 | – | – | O=C(Nc1cc(Cl)cc(C(=O)c2ccccc2)c1Cl)c1cc(Br)cc(Br)c1O | < 0.03 | 4 (≈ 7.35 µM) | 1 (≈ 1.84 µM) | 8 (≈ 14.7 µM) | 0.5 (≈ 0.919 µM) | 16 (≈ 29.4 µM) | 8 (≈ 14.7 µM) | 4 (≈ 7.35 µM) | 16 (≈ 29.4 µM) | 100 | 16 (≈ 29.4 µM) | 16 (≈ 29.4 µM)
9 | – | – | O=C(Nc1cc(Cl)cc(C(=O)c2ccc(Cl)cc2)c1Cl)c1cc(Cl)cc(Br)c1O | < 0.03 | 0.5 (≈ 0.936 µM) | 0.5 (≈ 0.936 µM) | 8 (≈ 15 µM) | 0.5 (≈ 0.936 µM) | 16 (≈ 30 µM) | 0.5 (≈ 0.936 µM) | 1 (≈ 1.87 µM) | 16 (≈ 30 µM) | 100 | 16 (≈ 30 µM) | 16 (≈ 30 µM)
10 | 95 | 0 | Cc1ccc(OC(=O)c2cc(-c3ccc(C)c(C)c3)on2)c(C)c1 | – | – | – | – | – | – | – | – | – | – | – | –
11 | – | – | O=C(Nc1cc(Cl)ccc1Oc1cccc2c(Br)cccc12)c1cc(Cl)cc(Br)c1O | < 0.03 | ≤ 0.03 | 4 (≈ 6.87 µM) | 8 (≈ 13.7 µM) | 0.5 (≈ 0.859 µM) | 16 (≈ 27.5 µM) | ≤ 2 | ≤ 0.03 | 16 (≈ 27.5 µM) | 100 | 16 (≈ 27.5 µM) | 16 (≈ 27.5 µM)
12 | – | – | O=C(Nc1cc(Cl)cc(C(=O)c2ccc(Cl)cc2)c1Cl)c1cc(Br)cc(Br)c1O | < 0.03 | 8 (≈ 13.8 µM) | 0.5 (≈ 0.864 µM) | 8 (≈ 13.8 µM) | 0.5 (≈ 0.864 µM) | 16 (≈ 27.7 µM) | 2 (≈ 3.46 µM) | 8 (≈ 13.8 µM) | 16 (≈ 27.7 µM) | 100 | 16 (≈ 27.7 µM) | 16 (≈ 27.7 µM)
13 | – | – | O=C(Nc1ccc(Oc2ccc(Cl)c3cccnc23)c(Br)c1)c1cc(Br)cc(Br)c1O | < 0.03 | ≤ 0.03 | 32 (≈ 51 µM) | 8 (≈ 12.7 µM) | 0.5 (≈ 0.797 µM) | 16 (≈ 25.5 µM) | 16 (≈ 25.5 µM) | ≤ 0.03 | 16 (≈ 25.5 µM) | 50 | 16 (≈ 25.5 µM) | 16 (≈ 25.5 µM)
